The record followed here is ChEMBL document CHEMBL1821582, “SAR analysis of innovative selective small molecule antagonists of sphingosine-1-phosphate 4 (S1P₄) receptor” (Bioorg Med Chem Lett, 2011).

The target of assay [1] is T1, Sphingosine 1-phosphate receptor 4 (Homo sapiens, UniProt O95977).
T1 sequence (O95977 whole entry): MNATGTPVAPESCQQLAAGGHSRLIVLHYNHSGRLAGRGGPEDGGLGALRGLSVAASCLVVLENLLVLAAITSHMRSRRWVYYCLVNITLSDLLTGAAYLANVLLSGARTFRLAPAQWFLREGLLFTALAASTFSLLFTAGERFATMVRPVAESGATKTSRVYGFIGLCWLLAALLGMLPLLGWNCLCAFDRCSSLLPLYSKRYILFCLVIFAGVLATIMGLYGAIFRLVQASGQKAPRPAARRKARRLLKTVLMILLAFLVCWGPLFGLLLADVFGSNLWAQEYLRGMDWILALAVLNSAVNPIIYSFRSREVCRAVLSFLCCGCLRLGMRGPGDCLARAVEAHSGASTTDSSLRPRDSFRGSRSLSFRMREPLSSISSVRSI
As to the kind of experiment: Antagonist activity at human S1P4 receptor expressed in EDG6-bla U2OS cells coexpressing human endothelial differentiation gene 6 linked to GAL4-VP16 assessed as beta-lactamase expression by FRET assay. It counts as functional, cell-based. The method in brief: (§1)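 Human EDG6 (S1P4) Tango assay in U2OS cells: the receptor is fused via a TEV protease site to a GAL4-VP16 transcription factor, with a co-expressed beta-arrestin/TEV protease fusion. Read-out is a beta-lactamase reporter driven by a UAS response element. Compounds were tested up to 25 μM, with percentage inhibition at 25 μM; values are the mean of n = 3 determinations.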

Assay [2] concerns the target T2, Sphingosine 1-phosphate receptor 1 (Homo sapiens, UniProt P21453). In words: Antagonist activity at S1P1 receptor. It counts as functional.
For assay [3], the target named is T3, Sphingosine 1-phosphate receptor 3 (Homo sapiens, UniProt Q99500). In words: Antagonist activity at S1P3 receptor. It counts as functional.
Assay [4] concerns the target T4, Sphingosine 1-phosphate receptor 5 (Homo sapiens, UniProt Q9H228). As to the kind of experiment: Antagonist activity at S1P5 receptor. It counts as functional.
Assay [5] deals with T5, Sphingosine 1-phosphate receptor 4 (Homo sapiens) (UniProt O95977).
T5 sequence (whole entry): T1 sequence (O95977 whole entry)
As to the kind of experiment: Antagonist activity at human S1P4 receptor expressed in EDG6-bla U2OS cells coexpressing human endothelial differentiation gene 6 linked to GAL4-VP16 assessed as beta-lactamase expression at 25 uM by FRET assay. It counts as functional, cell-based. In a few lines:
as §1

Assay [6] concerns the target T3, Sphingosine 1-phosphate receptor 3. In words: Inhibition of S1P3 receptor at 25 uM.
For assay [7], the target named is T6, Sphingosine 1-phosphate receptor 2 (Homo sapiens, UniProt O95136). In words: Inhibition of S1P2 receptor. To be noted: concentration not given here.
The target in assay [8] is T6, Sphingosine 1-phosphate receptor 2. In words: Antagonist activity at S1P2 receptor. The class given is functional.
The target in assay [9] is T2, Sphingosine 1-phosphate receptor 1. In words: Antagonist activity at S1P1 receptor upto 25 uM. The class given is functional.
Assay [10] deals with T4, Sphingosine 1-phosphate receptor 5. As to the kind of experiment: Inhibition of S1P5 receptor at 25 uM.
For assay [11], the target named is T2, Sphingosine 1-phosphate receptor 1. As to the kind of experiment: Inhibition of S1P1 receptor at 25 uM.
The target in assay [12] is T6, Sphingosine 1-phosphate receptor 2. As to the kind of experiment: Inhibition of S1P2 receptor at 25 uM.

Activity calls are given as the source filed them. The calls are words filed in the database; no cut-off is given here.

T6 sequence (O95136 whole entry): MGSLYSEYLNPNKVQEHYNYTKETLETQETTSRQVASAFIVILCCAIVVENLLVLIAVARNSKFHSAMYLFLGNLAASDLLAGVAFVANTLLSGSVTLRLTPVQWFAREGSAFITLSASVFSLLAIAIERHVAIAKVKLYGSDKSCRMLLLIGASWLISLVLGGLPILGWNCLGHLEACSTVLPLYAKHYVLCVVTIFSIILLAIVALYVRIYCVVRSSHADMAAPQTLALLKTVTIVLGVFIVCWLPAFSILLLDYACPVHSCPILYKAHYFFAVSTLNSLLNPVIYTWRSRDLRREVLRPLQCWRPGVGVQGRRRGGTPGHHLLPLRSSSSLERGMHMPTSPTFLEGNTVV
T4 sequence (Q9H228 whole entry): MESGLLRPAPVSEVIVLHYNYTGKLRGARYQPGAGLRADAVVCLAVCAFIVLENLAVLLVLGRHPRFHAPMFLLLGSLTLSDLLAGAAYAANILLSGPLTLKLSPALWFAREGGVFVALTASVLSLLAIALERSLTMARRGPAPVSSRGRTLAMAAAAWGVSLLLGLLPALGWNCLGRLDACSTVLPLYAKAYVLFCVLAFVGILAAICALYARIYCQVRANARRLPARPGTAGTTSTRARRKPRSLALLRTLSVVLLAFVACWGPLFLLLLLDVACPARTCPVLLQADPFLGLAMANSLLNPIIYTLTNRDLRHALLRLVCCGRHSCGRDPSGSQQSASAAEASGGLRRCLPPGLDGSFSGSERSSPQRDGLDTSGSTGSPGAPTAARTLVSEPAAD
T2 sequence (P21453 whole entry): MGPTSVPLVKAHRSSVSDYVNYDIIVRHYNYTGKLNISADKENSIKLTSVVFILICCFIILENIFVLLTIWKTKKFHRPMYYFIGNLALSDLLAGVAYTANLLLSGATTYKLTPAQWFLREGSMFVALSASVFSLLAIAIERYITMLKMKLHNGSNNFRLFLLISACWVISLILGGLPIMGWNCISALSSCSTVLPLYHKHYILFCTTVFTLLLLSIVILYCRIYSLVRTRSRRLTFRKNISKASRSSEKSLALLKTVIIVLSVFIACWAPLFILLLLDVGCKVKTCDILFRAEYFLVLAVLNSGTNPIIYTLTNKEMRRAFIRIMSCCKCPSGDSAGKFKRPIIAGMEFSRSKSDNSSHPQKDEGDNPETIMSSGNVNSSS
T3 sequence (Q99500 whole entry): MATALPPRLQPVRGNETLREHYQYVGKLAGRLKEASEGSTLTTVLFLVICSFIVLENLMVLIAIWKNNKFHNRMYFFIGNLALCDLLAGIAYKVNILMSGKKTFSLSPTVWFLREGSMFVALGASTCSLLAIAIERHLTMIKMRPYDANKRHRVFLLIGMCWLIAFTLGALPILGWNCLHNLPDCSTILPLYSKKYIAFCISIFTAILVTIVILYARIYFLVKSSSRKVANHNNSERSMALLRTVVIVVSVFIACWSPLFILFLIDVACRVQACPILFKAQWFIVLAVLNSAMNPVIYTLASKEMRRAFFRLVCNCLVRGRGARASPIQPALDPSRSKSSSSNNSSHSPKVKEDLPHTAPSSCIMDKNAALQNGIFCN

The IC50 is the concentration that gives 50% inhibition. In the case of `Cc1ccc(C)c(-c2coc(C(=O)Nc3c(C)cccc3C)c2)c1`, the half-inhibitory concentration (IC50) in assay [1] was determined as 0.211 µM.

For `Cc1ccc(C)c(-c2cc(C)c(C(=O)Nc3c(C)cccc3C)o2)c1`, in assay [1], the IC50 came to 0.173 µM.

`Cc1ccc(C)c(-c2ccc(C(=O)Nc3c(C)cccc3C)o2)c1`: the IC50 in assay [2], in [3] and in assay [4] was over 20 µM in each case.

As to `Cc1cccc(C)c1NC(=O)c1ccc(-c2cc(Cl)ccc2Cl)o1`, the half-inhibitory concentration (IC50) in assay [2] and in assay [3] was over 20 µM in each case.

`Cc1ccc(C)c(-c2cc(C(=O)Nc3c(C)cccc3C)ccc2C)c1`: the IC50 in assay [1] came to 2.4 µM.

Take `Cc1ccc(C)c(-c2cc(C(=O)Nc3c(C)cccc3C)co2)c1`: in assay [1], the IC50 amounted to 0.233 µM.

`Cc1ccc(C)c(-c2ccc(C(=O)Nc3c(C)cccc3C)n2C)c1`: the IC50 in assay [1] is 6.3 µM.

For `Cc1cccc(C)c1NC(=O)c1cccc(-c2cc(Cl)ccc2Cl)n1`, the outcome in assay [5] was inactive.

Usually inhibition stands for how much of the control response was suppressed. Low values mean little suppression, high ones strong suppression. For `Cc1ccc(C)c(-c2ccc(C(=O)Nc3c(C)cccc3C)s2)c1`, the inhibition in [6] was determined as 35%; in assay [7], 40%; in [10] it was 30%. Further, the IC50 in [8] is 1.1 µM; in [1] it was 0.059 µM. Moreover, the outcome in [9] was inactive.

For `CCc1cccc(C)c1NC(=O)c1nnc(-c2cc(Cl)ccc2Cl)o1`, in assay [5], the result was inactive.

Regarding `Cc1ccc(C)c(-c2oc(C(=O)Nc3c(C)cccc3C)cc2C)c1`, the half-inhibitory concentration (IC50) in [1] worked out at 0.911 µM.

As for `Cc1ccc(C)c(-c2cccc(C(=O)Nc3c(C)cccc3C)c2)c1`, the inhibition in assay [6] came to 40%; in assay [10] it was 40%; in assay [11] it was 30%; in [12] it was 25%. Also, the IC50 in [1] was determined as 0.075 µM.

`Cc1cccc(C)c1NCc1ccc(-c2cc(Cl)ccc2Cl)o1`: the outcome in assay [5] was inactive.
